For assay [1], the system named is BM collagen IV / MDA-MB-231 cells. Put plainly: Native peritoneal basement membrane. The settings on record: 3 d culture; GM6001 at 5 µM. In kind it is cell-based, mouse (C57BL/6) BM. In outline: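 Native basement membrane was made by stripping mesothelial cells from C57BL/6 mouse mesentery (1 N ammonium hydroxide) and mounting it on 6.5-mm Transwells. 5 × 10^4 MDA-MB-231 cells were seeded on top in DME/10% FBS, with medium below, and cultured 3 d. Samples were fixed in 4% formaldehyde, then stained on both sides for collagen IV (antibody 1:200), phalloidin and DAPI, and imaged by confocal. Read-out was total remaining collagen IV fluorescence; ≥3 independent experiments in duplicate.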

Assay [2] concerns MDA-MB-231 cells. The settings on record: CIA; ref Yu and Machesky, 2012; cited from earlier work.
Assay [3] relates to mCherry-MT1-MMP in MDA-MB-231 cells. Put plainly: FRAP of mCherry-MT1-MMP at plasma membrane of cells in CIA. In kind it is cell-based. The following applies: invasive pseudopods in Matrigel (CIA); LatA at 2 µM. In outline:
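mCherry-MT1-MMP expressed in MDA-MB-231 cells by nucleofection; cells kept at 37°C, 5% CO2. Photobleaching was done on the plasma membrane of invasive pseudopods in Matrigel and compared with other cell-surface regions, such as the membrane next to the nucleus. Fluorescence recovery gave MT1-MMP mobility.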

Assay [4] deals with GFP-actin in MDA-MB-231 cells. Put plainly: FRAP of GFP-actin in invasive pseudopods. In kind it is cell-based. The following applies: 2 µM LatA, invasive pseudopod, FRAP 90 s.
In assay [5] the target is actin (F-actin) in invasive pseudopods of MDA-MB-231 cells (human (endogenous in MDA-MB-231)) (UniProt P60709). Put plainly: FRET or BRET. On the technique in general: Bioluminescence resonance energy transfer reports proximity on the nanometre scale.

The source of these data is article PMC3483131 (The Journal of Cell Biology, 2012).

As for `CNC(=O)[C@H](Cc1c[nH]c2ccccc12)NC(=O)[C@@H](CC(=O)NO)CC(C)C` [GM6001], the “degradation and remodeling of BM collagen IV” value in assay [1] is recorded as “significantly blocked”. In assay [2], the “reduction of migration speed” value is reported as 30–50%.

Regarding `C/C1=C/C(=O)O[C@@H]2C[C@@H](CC[C@H](C)/C=C\C=C\CC1)O[C@@](O)([C@@H]1CSC(=O)N1)C2` [Latrunculin A], the “mobility of MT1-MMP in pseudopods” value in assay [3] was “mCherry-MT1-MMP became more mobile”. Also, the “GFP-actin exchange” value in assay [4] is on record as “GFP-actin exchanged much faster”.

Consider “MT1-MMP-GFP (from UniProt P50281 112-582) (natural protein)”, for which, in assay [5], the donor fluorescence lifetime with acceptor (FLIM-FRET) was 2.25 ns and the shift in the donor fluorescence lifetime (FLIM-FRET) was determined as 150 ps.
